Screening data: PubChem BioAssay, several laboratories
TRPC4 agonist: activators of mouse TRPC4 channel. Q9QUQ5. HEK293 TRPC4beta/mu-opioid, Fluo4 calcium fluorescence; hits give high values. B-score at 10 µM. 0.49% of 310,000 active. AID 2237;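 active = B-score above 5 SD of library B-scores, and initial fluorescence ratio not above library mean plus 5 SD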;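 also: positive B-score marks a calcium rise read as TRPC4 activation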
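Incubation: 45 min room-temperature Fluo4 loading, 110 s read / System: HEK293 cells stably co-expressing mouse TRPC4beta and mu-opioid receptor / Signal: Fluo4 fluorescence, kinetic / Control set: buffer (low) and maximal DAMGO (high) / Measure: integrated baseline-normalised fluorescence ratio, converted to per-well B score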
DSG3 Ab inh: blocks pemphigus antibody binding to human desmoglein-3; AID 588358; binding (percent of control), % at 10 µM; 0.48% of 310,000 active; P32926; DSG3-coupled beads, scFv-anti-DSG3-GFP binding, flow cytometry; hits give low values;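 active = binding more than 3 SD below its plate's average and above zero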;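 also: hits lower antibody fragment binding to DSG3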
TRPC6 act: activates the mouse TRPC6 cation channel. Q61143. HEK293-TRPC6 membrane potential dye fluorescence; hits give high values. B-score at 10 µM. 0.13% of 310,000 active. AID 2550;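 active = B-score of the integrated fluorescence ratio above library mean plus 3 SD, and starting fluorescence ratio within library mean plus 5 SD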;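 also: higher score means more depolarization so channel activation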
TRPC6 inhibitor: blocks the mouse TRPC6 cation channel; B-score at 10 µM; Q61143; HEK293-TRPC6, membrane potential dye, ACh-evoked depolarization; hits give low values; 1.1% of 310,000 active;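 active = B-score under library mean minus 3 SD, initial fluorescence not abnormally high, positive integrated signal ratio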;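 also: B-score derived from integrated fluorescence ratio over the kinetic read; more negative B-score means stronger inhibition of depolarization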
TRPC4 inh: TRPC4 (mouse) channel inhibition; Q9QUQ5; HEK293 TRPC4beta/mu-opioid, DAMGO-evoked Fluo4 calcium flux; hits give low values; B-score at 10 µM; 0.39% of 300,000 active; AID 2247;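 active = B-score over 3 SD under the library average, no early fluorescence shift, positive overall ratio signal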
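Material: HEK293 cells with stable TRPC4beta plus mu-opioid receptor expression / Probe or stimulus: DAMGO in two steps, submaximal then maximal / Compound: single concentration per test compound / Technique: kinetic Fluo4 fluorescence imaging of calcium influx / Read-out: per-well B score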
TRPC4 PAM: allosterically enhances the mouse TRPC4 cation channel; HEK293 TRPC4beta/mu-opioid, DAMGO EC20, Fluo-4 Ca2+ flux; hits give high values; B-score at 10 µM; 0.42% of 310,000 active;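 active = B-score of calcium response area above 5 SD of library B-scores, with initial fluorescence ratio within 5 SD of library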
Numbers stand for hits; - = inactive; . = no result given. An excerpt weighted towards active compounds, which were near 2.5% of everything screened.

SMILES	TRPC4 agonist	DSG3 Ab inh	TRPC6 act	TRPC6 inhibitor	TRPC4 inh	TRPC4 PAM
O=C(CCC(=O)NNC(=O)COc1ccc(Br)cc1)NCc1ccccc1	-	1.9	-	-	-	-
COC(=O)CC(NC(=S)NC(=O)c1ccccc1)c1ccc(Br)cc1 (configuration not stated)	-	-	-	-	-	72
CCN(CC)S(=O)(=O)c1ccc(NC(=O)Cn2c(=O)oc3ccccc32)cc1	-	-	-	-	-6	-
CC(C)(C)OC(=O)C[C@H]1C/C=C\C[C@@H](CC(=O)NCCO)C(=O)N[C@H](C(C)(C)C)COC1=O	.	-	.	.	.	.
Cc1ccc(C)c(N2CCN(C(=O)CCCn3c(=S)[nH]c4cc5c(cc4c3=O)OCO5)CC2)c1	-	78	-	-	-	-
C[n+]1c2n(c3ccccc31)N=C(c1ccc(-c3ccccc3)cc1)CS2	-	-	-	-	-	-
S=c1[nH]nc(CCCc2n[nH]c(=S)o2)o1	-	-	-	-	-	-
CC1CC2=C(NC(=S)NC2c2ccccc2F)/C(=C/c2ccccc2F)C1 (configuration not stated)	-	17.0	-	-	-	-
CCCCN(C)CCCNC(=O)CN1N=C(c2ccc(Cl)cc2)CCC1=O	102	75	-	-	-	12
CC(=O)c1c(C)n(-c2ccccc2)c2ccc(OCC(O)CN3CCOCC3)cc12 (configuration not stated)	-	-	-	-	-	-
COC(=O)c1ccccc1NC(=O)CCC(=O)N1CC(C)Oc2ccc(C)cc21 (configuration not stated)	-	-	-	-	-8	-
O=C1CCc2ccc(NS(=O)(=O)c3ccc(F)cc3)cc2N1	-	-	-	-	-	-
Cc1ccc(-c2nn(-c3ccccc3)cc2CSC(=N)N)cc1	68	-	-	-	-	-
CCOC(=O)c1ccccc1N/C=C/C(=O)c1ccccc1	-	35.9	-	-	-	-
CCC(=O)N1CCN(c2ccc(NC(=O)COc3ccccc3Cl)cc2)CC1	-	-	-	-	-	-
O=C(CCOc1ccccc1)Nc1ccnn1C1CCN(CCc2ccccc2)CC1	-	-	-	-	-	-
Cc1cccc(C)c1OCc1nnc(SCC(=O)Nc2nccs2)n1-c1ccccc1	-	34	-	-	-	-
O=[N+]([O-])c1ccc(/C=N/Nc2nc(N3CCCCCC3)nc(N3CCCCCC3)n2)o1	-	.	-	-	-	32
CN1CCc2c(C#N)c(N3CCOCC3)nc(NCC3CCCO3)c2C1 (configuration not stated)	-	-	-	-	-	-
Cn1c(=O)c2c(nc(N3CCc4ccccc4C3)n2C)n(C)c1=O	-	-	-	-	-	-
C/C=C/Cn1c(SCc2ccc(C)cc2)nc2c1c(=O)[nH]c(=O)n2C	-	71	-	-	-	-
Cc1oc(-c2ccc(Cl)cc2)nc1CS(=O)CC(=O)NCCCN(C)C1CCCCC1 (configuration not stated)	-	.	-	-	-	16
Cc1ccccc1Nc1nc(NCc2ccco2)c2ccccc2n1	49	-	-	-5.8	-9	-
CCn1c(CC(=O)Nc2ccccc2Cl)nnc1SCC(=O)NC1CCCC1	-	85.7	-	-	-	-
CCN(CC)c1ncnc2c1[nH]c1ccccc12	-	-	-	-	-5	-
SMILES	TRPC4 agonist	DSG3 Ab inh	TRPC6 act	TRPC6 inhibitor	TRPC4 inh	TRPC4 PAM
CC(C)CC(=O)NN(C)c1nc(-c2ccccc2)nnc1C(F)(F)F	-	51.8	-	-	-	-
O=C(Cc1ccc(NC(=O)C2CCN(C(=O)C3CCC3)CC2)cc1)Nc1ccc(C(=O)N2CCOCC2)cc1	.	-	.	.	.	.
CCCN(C(=O)c1cc(-c2ccco2)nc2ccccc12)c1c(N)n(Cc2ccccc2)c(=O)[nH]c1=O	-	87	-	-	-	-
CC(C)(C)N(Cc1ccccc1)C(=O)CN1C(=O)NC2(CCCCCC2)C1=O	.	-	.	.	.	.
Cc1onc(-c2ccccc2)c1C(=O)N(CC(C)C)c1c(N)n(CC(C)C)c(=O)[nH]c1=O	.	-	.	.	.	.
C/C(=N/NC(=O)Cc1cccc2ccccc12)c1cccs1	-	-	-	-	-	-
N=c1oc2ccc(Br)cc2cc1C(=O)NCc1ccc(F)cc1	-	-	-	-	-	12
O=C(CCN1c2ccccc2Sc2ccccc21)OCc1nnc(-c2ccccc2)o1	-	-	-	-	-	12
CCOc1ccc(NC(=O)CN(C)C(=O)CCCc2nc3ccccc3c(=O)[nH]2)cc1OCC	-	-	-	-	-	-
Cc1ccc(Cn2c(SCCN3CCCCC3)nc3c2c(=O)n(C)c(=O)n3C)cc1	43	-	-	-	-	70
C[C@H]1C=C(C(=O)O)O[C@@H](OCc2ccc(CO)cc2)C1	-	-	-	-	-	-
O=c1ccc(-c2nc3cc(Cl)ccc3n2Cc2ccccc2)c[nH]1	-	-	-	-	-	10
Cc1cc(CN2CCCC(C(=O)Nc3ccc(-c4nc5ccccc5[nH]4)cc3)C2)n[nH]1 (configuration not stated)	-	.	-	-	-5	-
Cc1ccc2nc(-c3ccc(F)cc3)nc(SCC(=O)NCC3CCCO3)c2c1 (configuration not stated)	-	.	-	-	-	-
CC(C)CC(C(=O)NC1CCCCC1)N(Cc1ccccc1)C(=O)c1snc(C(N)=O)c1N (configuration not stated)	-	.	-	-	-	-
Cc1ccc(S(=O)(=O)NC(C(=O)Oc2cc3oc(=O)cc(C)c3cc2Cl)C(C)C)cc1 (configuration not stated)	-	-	-	-	-	15
O=C1CCCC/C1=C\Nc1ccc(C(=O)O)c(O)c1	-	-	-	-	-	-
O=C(COC(=O)/C=C/c1cccc(F)c1)Nc1ncccn1	-	83	-	-	-	-
O=C(CSc1nnc(CCCO)n1-c1ccccc1)Nc1nccs1	-	-	-	-	-	-
COc1cccc(-n2c(SCC(=O)NC3CC3)nc3ccccc3c2=O)c1	.	-	.	.	.	.
CC(C)C(=O)Nc1ccc(NC(=O)c2cccc3c(Br)cccc23)cc1	-	-	-	-	-	-
CCN(C(=O)CCS(=O)(=O)c1cccc2nonc12)c1ccc(C)c(C)c1	-	.	-	-	-	-
O=C(Cn1ccc2ccccc2c1=O)NCC(=O)N1CCCCC1	-	.	-	-	-	-
Cc1ccccc1NC(=O)CC(O)(C(F)(F)F)C(F)(F)F	-	-	-	-	-	-
O=C(Cc1ccc(Br)cc1)NC1CCN(Cc2ccccc2)CC1	-	.	-	-	-	12
O=C(c1ccc([N+](=O)[O-])cc1)N(Cc1ccccc1)Cc1ccccc1	.	-	.	.	.	.
O=[N+]([O-])c1ccccc1S(=O)(=O)N1CCN(Cc2ccc3c(c2)OCO3)CC1	-	37	-	-	-	-
O=C(COC(=O)CNS(=O)(=O)c1ccc2ccccc2c1)Nc1ccccc1Sc1ccccc1	-	-	-	-	-	-
